# Test results reported in ChEMBL document CHEMBL4266041, “Hydroxybiphenylamide GroEL/ES Inhibitors Are Potent Antibacterials against Planktonic and Biofilm Forms of Staphylococcus aureus” (J Med Chem, 2018).
# Assays:
# [1] = Cytotoxicity against human THLE3 cells assessed as reduction in cell viability after 48 hrs by Alamar Blue reporter assay; conditions: THLE3 cells
# Acinetobacter baumannii = test: Antibacterial activity against Acinetobacter baumannii ATCC 19606 after 24 hrs by bacterial proliferation assay; assay type: functional, organism-based; conditions: ATCC 19606 = CIP 70.34 = JCM 6841, 24 h
# In short: (§1)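 Bacterial growth inhibition in liquid culture. The highest concentration tested was 100 µM. The mean was back-calculated from the average log value. Values above the top concentration were set 0.1 log unit higher.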
# E. coli GroEL/ES [2] = molecular target: T1, E. coli GroEL/ES (Escherichia coli, UniProt P0A6F5); test: Inhibition of Escherichia coli GroEL expressed in Escherichia coli DH5alpha/Escherichia coli GroES expressed in Escherichia coli BL21 (DE3) assessed as reduction in GroEL/GroES-mediated denatured MDH refolding after 20 to 40 mins by spectrometric analysis
# In short: (§2)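 Uses E. coli GroEL/ES with a denatured MDH or rhodanese reporter. GroEL first forms a binary complex with the denatured reporter. Refolding is started by adding ATP and GroES, then reporter enzyme activity is read. DMSO is the negative control. IC50 values from replicate curves are log-averaged after ROUT outlier screening.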
# HSP60/HSP10 = HSP60/HSP10 (Homo sapiens, UniProt P10809); test: Inhibition of human N-terminal octa-His-tagged HSP60 expressed in Escherichia coli Rosetta(DE3) pLysS/human HSP10 expressed in Escherichia coli Rosetta(DE3) assessed as reduction in HSP60/HSP10-mediated denatured MDH refolding after 40 to 60 mins by spectrometric analysis
# In short: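 Human HSP60/10 refolding of denatured MDH, run the same way as the GroEL/ES-dMDH assay. A binary complex of chaperonin and denatured MDH is formed, and refolding is started with ATP and HSP10. MDH activity is the read-out. DMSO is the negative control. IC50 values from replicate curves are log-averaged after ROUT outlier screening.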
# [3] = Cytotoxicity against HEK293 cells assessed as reduction in cell viability after 48 hrs by Alamar Blue reporter assay; conditions: human, HEK293 cells
# Staphylococcus aureus [4] = test: Antibacterial activity against methicillin-resistant Staphylococcus aureus ATCC BAA-44 after 6 to 8 hrs by bacterial proliferation assay; assay type: functional, organism-based; conditions: Staphylococcus aureus, ATCC BAA-44
# [5] = molecular target: T2, Thiosulfate sulfurtransferase (Homo sapiens, UniProt Q16762); test: Inhibition of refolded rhodanese (unknown origin) preincubated with Escherichia coli GroEL/GroES for 60 mins in absence of compound followed by compound addition by spectrometric analysis
# T2 sequence (Q16762 whole entry): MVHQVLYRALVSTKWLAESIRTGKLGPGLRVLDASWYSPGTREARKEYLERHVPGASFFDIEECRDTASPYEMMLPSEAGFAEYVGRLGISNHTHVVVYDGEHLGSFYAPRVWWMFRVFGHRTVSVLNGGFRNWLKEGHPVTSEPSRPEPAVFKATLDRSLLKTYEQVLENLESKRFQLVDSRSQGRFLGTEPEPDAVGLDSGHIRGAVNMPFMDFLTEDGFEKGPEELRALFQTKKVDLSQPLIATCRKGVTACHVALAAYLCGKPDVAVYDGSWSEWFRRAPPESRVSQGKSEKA
# Staphylococcus aureus [6] = test: Antibacterial activity against Staphylococcus aureus ATCC 25923 after 6 to 8 hrs by bacterial proliferation assay; assay type: functional, organism-based
# Pseudomonas aeruginosa = test: Antibacterial activity against Pseudomonas aeruginosa ATCC 10145 after 24 hrs by bacterial proliferation assay; assay type: functional, organism-based; conditions: ATCC 10145, 24 h; in short: as §1
# E. coli GroEL/ES [7] = molecular target: T1, E. coli GroEL/ES; test: Inhibition of Escherichia coli GroEL expressed in Escherichia coli DH5alpha/Escherichia coli GroES expressed in Escherichia coli BL21 (DE3) assessed as reduction in GroEL/GroES-mediated denatured rhodanese refolding after 45 mins by spectrometric analysis; in short: as §2
# Enterobacter cloacae = test: Antibacterial activity against Enterobacter cloacae subsp. cloacae ATCC 13047 after 24 hrs by bacterial proliferation assay; assay type: functional, organism-based; conditions: subsp. cloacae ATCC 13047, 24 h; in short: as §1
# Klebsiella pneumoniae = test: Antibacterial activity against Klebsiella pneumoniae ATCC 13883 after 6 to 8 hrs by bacterial proliferation assay; assay type: functional, organism-based; in short: as §1
# [8] = Inhibition of refolded MDH (unknown origin) preincubated with Escherichia coli GroEL/GroES for 45 mins in absence of compound followed by compound addition and measured for 20 to 35 mins by spectrometric analysis
# Enterococcus faecium = test: Antibacterial activity against Enterococcus faecium ATCC 19434 after 24 hrs by bacterial proliferation assay; assay type: functional, organism-based; conditions: ATCC 19434, 24 h
# T1 sequence (P0A6F5 whole entry, looked up): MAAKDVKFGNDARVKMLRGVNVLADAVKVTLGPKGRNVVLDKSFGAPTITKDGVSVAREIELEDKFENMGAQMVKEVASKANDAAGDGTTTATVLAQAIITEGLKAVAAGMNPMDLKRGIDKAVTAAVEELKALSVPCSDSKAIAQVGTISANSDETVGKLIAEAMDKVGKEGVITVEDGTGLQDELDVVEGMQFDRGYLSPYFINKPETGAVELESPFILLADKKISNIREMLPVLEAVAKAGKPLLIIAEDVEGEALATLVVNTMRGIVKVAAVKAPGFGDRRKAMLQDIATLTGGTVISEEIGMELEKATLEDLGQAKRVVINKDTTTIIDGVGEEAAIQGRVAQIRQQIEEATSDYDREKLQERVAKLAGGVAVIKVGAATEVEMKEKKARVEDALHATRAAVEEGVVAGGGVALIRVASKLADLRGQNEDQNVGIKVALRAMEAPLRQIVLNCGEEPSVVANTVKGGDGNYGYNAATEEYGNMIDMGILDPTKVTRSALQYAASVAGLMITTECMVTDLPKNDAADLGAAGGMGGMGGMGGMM
# Chain of HSP60/HSP10 (P10809 whole entry): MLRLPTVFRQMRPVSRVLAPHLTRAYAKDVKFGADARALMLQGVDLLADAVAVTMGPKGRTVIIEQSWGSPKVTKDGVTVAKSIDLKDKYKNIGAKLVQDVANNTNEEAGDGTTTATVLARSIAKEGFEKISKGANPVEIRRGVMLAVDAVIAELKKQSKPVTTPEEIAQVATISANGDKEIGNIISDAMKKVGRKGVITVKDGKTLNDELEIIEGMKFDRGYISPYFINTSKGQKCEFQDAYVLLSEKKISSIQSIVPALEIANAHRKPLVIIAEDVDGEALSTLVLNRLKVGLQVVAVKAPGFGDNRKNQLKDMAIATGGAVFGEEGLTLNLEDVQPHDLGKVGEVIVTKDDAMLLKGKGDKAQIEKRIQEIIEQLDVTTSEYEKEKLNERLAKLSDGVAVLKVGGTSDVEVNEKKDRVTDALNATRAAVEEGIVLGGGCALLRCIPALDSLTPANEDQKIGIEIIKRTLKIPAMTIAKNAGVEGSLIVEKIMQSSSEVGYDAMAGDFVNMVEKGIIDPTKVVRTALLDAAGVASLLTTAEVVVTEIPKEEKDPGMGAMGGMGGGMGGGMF
# Chain of HSP60/HSP10 (P61604 whole entry, further chain): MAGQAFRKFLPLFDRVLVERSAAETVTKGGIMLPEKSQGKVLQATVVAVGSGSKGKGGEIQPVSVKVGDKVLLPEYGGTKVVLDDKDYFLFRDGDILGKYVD
smiles,measurement,setting,value
"CCCCCCCCCC(=O)N[C@@H](Cc1c[nH]c2ccccc12)C(=O)NC(CC(N)=O)C(=O)N[C@@H](CC(=O)O)C(=O)N[C@@H]1C(=O)NCC(=O)N[C@@H](CCCN)C(=O)N[C@@H](CC(=O)O)C(=O)N[C@H](C)C(=O)N[C@@H](CC(=O)O)C(=O)NCC(=O)N[C@H](CO)C(=O)N[C@@H]([C@H](C)CC(=O)O)C(=O)N[C@@H](CC(=O)c2ccccc2N)C(=O)O[C@@H]1C (single isomer, unassigned) [DAPTOMYCIN]",CC50 at 48 h,[1],> 100 µM
same,EC50,Acinetobacter baumannii,> 100 µM
same,IC50,E. coli GroEL/ES [2],> 100 µM
same,IC50,HSP60/HSP10,> 100 µM
same,CC50 at 48 h,[3],> 100 µM
same,EC50,Staphylococcus aureus [4],1 µM
same,IC50,[5],> 100 µM
same,EC50,Staphylococcus aureus [6],0.68 µM
same,EC50,Pseudomonas aeruginosa,> 100 µM
same,IC50,E. coli GroEL/ES [7],> 100 µM
same,EC50,Enterobacter cloacae,> 100 µM
same,EC50,Klebsiella pneumoniae,> 100 µM
same,IC50,[8],> 63 µM
same,EC50,Enterococcus faecium,9.2 µM
